Data on eight compounds can be found in ChEMBL document CHEMBL3232763, “Synthesis of 6-cinnamoyl-2H-benzo[b][1,4]oxazin-3(4H)-ones and their effects on A549 lung cancer cell growth” (Eur J Med Chem, 2014).

Active and inactive are the calls of the source. The calls are words filed in the database; no cut-off is given here.

For assay [1], the system named is A549. Description: Induction of apoptosis in human A549 cells assessed as chromatin condensation at 5 uM measured at 48 hrs by Hoechst 33258 staining-based fluorescence microscopic analysis. The format is functional, cell-based. The gist of the method: (§1)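 After 48 h with 5 µM compound or 0.1% DMSO, A549 cells in 24-well plates stained with 10 µg/ml Hoechst 33258 for 30 min at 37 °C, washed twice with PBS, and nuclei examined by fluorescence microscopy for chromatin condensation and apoptotic bodies.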

Assay [2] concerns A549. As to the kind of experiment: Cytotoxicity against human A549 cells assessed as decrease in cell density at 5 uM after 24 to 48 hrs by phase contrast microscopic analysis. The format is functional, cell-based. The gist of the method: (§2)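 A549 cells (RPMI-1640, 10% bovine calf serum, 37 °C, 5% CO2) treated with compound at 5 µM or 0.1% DMSO control for 24 h or 48 h; morphology and cell density inspected by phase contrast microscopy.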

Assay [3] deals with A549. As to the kind of experiment: Cytotoxicity against human A549 cells assessed as growth inhibition measured at 48 hrs by SRB assay. It counts as functional, cell-based. The note with it: for IC50: A549, 48 h. The gist of the method: (§3)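 Sulforhodamine B assay: A549 cells seeded in 96-well plates, exposed 48 h to 1, 5 or 10 µM or 0.1% DMSO; survival expressed relative to DMSO-treated cells; triplicate assays, mean ± SE (n = 3); IC50 at 48 h derived.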

Assay [4] has as its system A549. As to the kind of experiment: Induction of apoptosis in human A549 cells assessed as increase in apoptotic bodies formation at 5 uM measured at 48 hrs by Hoechst 33258 staining-based fluorescence microscopic analysis. It counts as functional, cell-based. The gist of the method: as §1
Assay [5] concerns A549. Description: Cell cycle arrest in human A549 cells assessed as accumulation at S phase at 5 uM after 48 hrs by propidium iodide staining-based flow cytometric analysis (reference value: 39.68%). The format is functional.
The subject of assay [6] is A549. Description: Induction of autophagy in human A549 cells assessed as upregulation of LC3-2 protein expression at 5 uM after 48 hrs by Western blot analysis. It counts as functional, cell-based. An outline of the steps:
(§4)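 Cells treated 48 h at 5 µM, washed with ice-cold PBS, lysed, protein quantified by Bradford; SDS electrophoresis, PVDF transfer, blocking in 5% milk/PBST; probed overnight at 4 °C with rabbit anti-human LC3b and GAPDH antibodies, HRP secondaries, film detection; LC3-II band density normalised to loading control.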

Assay [7] relates to A549. As to the kind of experiment: Cytotoxicity against human A549 cells assessed as change in cell morphology at 5 uM after 48 hrs by phase contrast microscopic analysis. It counts as functional, cell-based. An outline of the steps: as §2
Assay [8] relates to A549. As to the kind of experiment: Induction of autophagy in human A549 cells assessed as increase in acidic vesicles accumulation at 5 uM after 48 hrs by acridine orange staining-based fluorescence microscopic analysis. It counts as functional, cell-based. The gist of the method:
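A549 cells treated 48 h at 5 µM, then stained with acridine orange (5 µg/ml) for 1 min at room temperature, washed twice with PBS, and acidic vesicles viewed by fluorescence microscopy (200×).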

The test system of assay [9] is A549. As to the kind of experiment: Cell cycle arrest in human A549 cells assessed as accumulation at G2 phase at 5 uM after 48 hrs by propidium iodide staining-based flow cytometric analysis (reference value: 9.63%). It counts as functional.
Assay [10] deals with A549. As to the kind of experiment: Cell cycle arrest in human A549 cells assessed as accumulation at G1 phase at 5 uM after 48 hrs by propidium iodide staining-based flow cytometric analysis (reference value: 50.70%). It counts as functional.
Assay [11] concerns A549. Description: Induction of necrosis in human A549 cells at 10 uM after 48 hrs by LDH release assay. The format is functional, cell-based. The gist of the method: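 LDH level measured in A549 cells after 48 h with 10 µM compound or untreated control, using a commercial kit per manufacturer's instructions; mean ± SE, n = 3.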
The test system of assay [12] is A549. As to the kind of experiment: Induction of autophagy in human A549 cells assessed as effect on LC3-2 protein expression at 5 uM after 48 hrs by Western blot analysis. The format is functional, cell-based. The gist of the method:
as §4

In assay [13] the test system is A549. As to the kind of experiment: Cytotoxicity against human A549 cells assessed as inhibition of cell viability at 10 uM after 48 hrs by SRB assay relative to control. It counts as functional. The gist of the method: as §3

As for `COc1ccc(/C=C/C(=O)c2ccc3c(c2)NC(=O)CO3)c(OC)c1`, the result in the assay on A549 [1], in the assay on A549 [4], in the assay with A549 [7] and in the assay with A549 [11] was inactive. In addition, the outcome in the assay with A549 [2], in the assay with A549 [6] and in the assay with A549 [8] was Active. Besides, the “growth inhibition (GI)” value with A549 [3] is “Dose-dependent effect”. Moreover, the IC50 in the assay on A549 [3] was found to be 6.49 µM. Besides, the figures for the Activity in the assay with A549 [5], in the assay with A549 [9] and in the assay on A549 [10] were 30.59%, 11.5% and 57.92%, respectively.
Turning to `O=C1COc2ccc(C(=O)/C=C/c3ccc(Cl)cc3)cc2N1`, the result with A549 [7] was inactive.
On to `O=C1COc2ccc(C(=O)/C=C/c3ccc4ccccc4c3)cc2N1`, for which the result in the assay with A549 [7] was inactive.
Take `O=c1[nH]cc(F)c(=O)[nH]1` [FLUOROURACIL]: in the assay on A549 [3], the IC50 is 0.98 µM.
As to `O=C1COc2ccc(C(=O)/C=C/c3ccccc3)cc2N1`, the result in the assay with A549 [1], in the assay on A549 [4], in the assay on A549 [6], in the assay on A549 [7], with A549 [8] and in the assay on A549 [11] was inactive. Also, the result in the assay with A549 [2] was Active. Besides, the “growth inhibition (GI)” value in the assay on A549 [3] is “Dose-dependent effect”. In the assay on A549 [3], the IC50 was 5.46 µM. Moreover, the Activity is 32.08% in the assay on A549 [5], 12.66% in the assay on A549 [9] and 55.27% with A549 [10].
For `O=C1COc2ccc(C(=O)/C=C/c3ccc4c(c3)OCO4)cc2N1`, the result in the assay with A549 [1], in the assay on A549 [12], in the assay with A549 [4], in the assay with A549 [7], with A549 [8] and in the assay on A549 [11] was inactive. Moreover, the result in the assay on A549 [2] was Active. Moreover, the “growth inhibition (GI)” value in the assay on A549 [3] was “Dose-dependent effect”. Further, the IC50 in the assay with A549 [3] was found to be 16.3 µM. In addition, the Activity is on record as 26.3% in the assay with A549 [5], 10.33% in the assay with A549 [9] and 63.37% in the assay with A549 [10].
Take `COc1cc(/C=C/C(=O)c2ccc3c(c2)NC(=O)CO3)cc(OC)c1`: the Activity in the assay with A549 [13] is given as 24%; with A549 [5], 9.25%; in the assay on A549 [9], 15.29%; in the assay on A549 [10] it was 75.46%. Moreover, the result in the assay on A549 [1], with A549 [4], in the assay on A549 [7] and in the assay with A549 [11] was inactive. In addition, the result with A549 [2], in the assay on A549 [6] and with A549 [8] was Active. In addition, the “growth inhibition (GI)” value with A549 [3] is “Dose-dependent effect”. The IC50 with A549 [3] turned out to be 3.29 µM.
For `O=C1COc2ccc(C(=O)/C=C/c3ccc(OCc4ccccc4)cc3)cc2N1`, the result in the assay on A549 [7] was inactive.
